Compound activity deposited in PubChem BioAssay by several laboratories.
Shown are actives, neighbours in structure and some others; about 1.9% of the full set was active somewhere.
FAS-TE inh: FAS thioesterase domain inhibitors, primary screen, biochemical, fluorescence intensity, uHTS | Fatty acid synthase (Homo sapiens), P49327 | recombinant FAS-TE, OMFH fluorogenic substrate, fluorescence endpoint | inhibition, % at 15 µM | 360,000 tested, 0.67% active | AID 602261, 2012;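 active = compounds whose normalised, plate-corrected inhibition of enzyme fluorescence in the single-dose primary screen is 50% or more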;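 also: 0% = DMSO with enzyme and 100% = substrate without enzyme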
ADAM10 inh: human ADAM10 inhibitors, primary screen, biochemical, QFRET, HTS; Disintegrin and metalloproteinase domain-containing protein 10 (Homo sapiens), O14672; recombinant ADAM10, EDANS/DABCYL FRET peptide cleavage, 3 h; inhibition, % at 7 µM; 370,000 tested, 0.62% active; AID 720582, 2013;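 active = inhibition above a per-campaign cutoff equal to the mean of compounds falling between control-based bounds plus 3 SD, cut at about 20% in these data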;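 also: 0% = DMSO wells while the 100% control is not disclosed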
Target sequence (O14672 214-748 limits assumed): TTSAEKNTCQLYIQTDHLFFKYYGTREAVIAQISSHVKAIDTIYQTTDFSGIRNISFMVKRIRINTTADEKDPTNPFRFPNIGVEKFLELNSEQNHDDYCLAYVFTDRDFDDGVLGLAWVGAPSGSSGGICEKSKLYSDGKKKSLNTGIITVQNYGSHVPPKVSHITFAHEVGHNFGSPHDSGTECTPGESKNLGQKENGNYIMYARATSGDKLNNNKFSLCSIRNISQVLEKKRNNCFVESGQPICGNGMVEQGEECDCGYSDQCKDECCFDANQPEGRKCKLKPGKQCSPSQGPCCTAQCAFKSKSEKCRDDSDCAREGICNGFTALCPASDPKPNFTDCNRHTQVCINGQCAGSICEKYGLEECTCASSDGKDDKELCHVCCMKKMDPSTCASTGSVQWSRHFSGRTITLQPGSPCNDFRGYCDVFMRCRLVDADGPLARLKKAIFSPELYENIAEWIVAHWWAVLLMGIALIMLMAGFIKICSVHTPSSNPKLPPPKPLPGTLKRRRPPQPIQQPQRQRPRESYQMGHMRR
ADAM17 inh: ADAM17 inhibitors, primary screen, biochemical, QFRET. inhibition, % at 6.95 µM. recombinant ADAM17, EDANS/DABCYL FRET peptide cleavage. 370,000 tested, 0.83% active;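 active = inhibition above the mean of compounds lying between control limits plus 3 SD, set per campaign, cut at about 8.5% in these data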;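 also: 0% = DMSO-only wells as the low control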
SENP1 FRET inh: human SENP1 catalytic domain inhibitors, primary screen, biochemical, FRET, uHTS; 360,000 tested, 0.21% active; recombinant SENP1 catalytic domain, CyPet-SUMO1-YPet FRET cleavage; AID 624204, 2012; inhibition, % at 10 µM;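 active = inhibition at least 30% at 10 µM, raw YFP signal under a set limit, fluorescence ratio 0.5 to 1.5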;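 also: 0% = enzyme with DMSO and 100% = no enzyme wells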
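Material – human SENP1 catalytic domain · Input – SENP1 enzyme, 20 pM final · Compound dosing – single concentration of 10 µM compound, 0.5% DMSO final · Timing – enzyme reaction for 50 min at room temperature, dark · Measured by – FRET fluorescence in CFP and YFP emission channels · Control set – no-enzyme wells low, DMSO-plus-enzyme wells high control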
ADAM10 ctr: ADAM10 inhibitors, counter-screen for ADAM17 exosite inhibitor project, biochemical, FRET, human ADAM10. recombinant ADAM10, EDANS/DABCYL FRET peptide cleavage, 3 h. inhibition, % at 6.95 µM. 2,900 tested, 47% active. shares compounds with ADAM17 inh;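 active = mean inhibition over the triplicate runs exceeds the activity threshold set in the earlier primary screen, cut at about 20% in these data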;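 also: 0% = DMSO wells and 100% = marimastat wells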
ADAM17 confirm: ADAM17 inhibitors, hit retest, confirmation, biochemical, QFRET peptide cleavage; recombinant ADAM17, EDANS/DABCYL QFRET peptide cleavage; AID 743257, 2014; inhibition, % at 6.95 µM; shares compounds with ADAM17 inh; 2,900 tested, 65% active;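 active = mean inhibition across replicates above the hit cutoff set in the primary screen, cut at about 8.5% in these data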;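 also: 0% = DMSO wells and 100% = marimastat wells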
The depositor's hits bear a star.

Results for COC(=O)C1CN(Cc2cn(CCC3OCCO3)nn2)CCS(=O)(=O)N1Cc1ccc(OC)cc1 (configuration not stated) ?
ADAM10 inh: 3; ADAM17 inh: 1

How did CCCSc1nc(N2CCOCC2)c2c(c1C#N)CCCC2 do in these assays?
FAS-TE inh: 44; ADAM10 inh: -3; ADAM17 inh: 0; SENP1 FRET inh: 0

Results for Cc1c(Cl)c([N+](=O)[O-])nn1CC(=O)NC12CC3CC(CC(C3)C1)C2 ?
FAS-TE inh: 23; ADAM10 inh: 16; ADAM17 inh: 11*; SENP1 FRET inh: 2; ADAM10 ctr: -5; ADAM17 confirm: 2

Results for COc1ccccc1NC(=O)Cn1nnc(-c2ccccc2NS(=O)(=O)c2ccccc2)n1 ?
FAS-TE inh: 22; ADAM10 inh: 15; ADAM17 inh: 9.3*; SENP1 FRET inh: 0; ADAM10 ctr: 37*; ADAM17 confirm: 22*

Results for CN(C)S(=O)(=O)c1cccc(NC(=O)c2cc(-c3cccs3)nn2-c2cccc(Cl)c2)c1 ?
FAS-TE inh: 40; ADAM10 inh: 13; ADAM17 inh: 12*; SENP1 FRET inh: 0; ADAM10 ctr: 14; ADAM17 confirm: 12*

What do the screens show for `O=C(NCc1ccccc1)C1=C[C@@H](c2ccccc2)C[C@@H](OCc2ccc(CO)cc2)O1`?
FAS-TE inh: 11; ADAM10 inh: -3; ADAM17 inh: -4; SENP1 FRET inh: -2

Results for CCCN1C(=O)C(Cc2nc3ccccc3c(=O)n2-c2ccccc2)c2ccccc21 (configuration not stated) ?
FAS-TE inh: 14; ADAM10 inh: -5; ADAM17 inh: 0; SENP1 FRET inh: 1

How did Cc1cccc(NC(=S)N=Nc2c(O)[nH]c3ccccc23)c1 do in these assays?
FAS-TE inh: 0; ADAM10 inh: 15; ADAM17 inh: 9.9*; SENP1 FRET inh: 7; ADAM10 ctr: 27*; ADAM17 confirm: 13*

How did Cc1cc(C)cc(-c2c(C(=O)c3ccc(Br)cc3)[nH]c(N)c2C(=O)NCc2ccc(Cl)cc2)c1 do in these assays?
ADAM10 inh: -9; ADAM17 inh: -2

What do the screens show for `CCCCCCSC1=C(C#N)C(=O)NC2(CCCCC2)S1`?
FAS-TE inh: 10; ADAM10 inh: 12; ADAM17 inh: 9.0*; SENP1 FRET inh: -1; ADAM10 ctr: 19; ADAM17 confirm: 9.0*

Results for C[C@@H](NC(=O)c1nc[nH]c1C(=O)N1CCc2ccccc2C1)c1ccccc1 ?
FAS-TE inh: 5; ADAM10 inh: 7; ADAM17 inh: 9.0*; SENP1 FRET inh: -2; ADAM10 ctr: -4; ADAM17 confirm: -3

What do the screens show for `Cc1ccc(NC(=O)C2CC3CCC2C3)c(C)c1` (configuration not stated)?
ADAM10 inh: -9; ADAM17 inh: -4

How did Cc1ccc(S(=O)(=O)NC(C)CCc2ccccc2)cc1 (configuration not stated) do in these assays?
FAS-TE inh: 15; ADAM10 inh: 8; ADAM17 inh: 9.5*; SENP1 FRET inh: 1; ADAM10 ctr: 2; ADAM17 confirm: 6

How did O=C(c1cccc(COc2ccc(Cl)cc2Cl)c1)N1CCN(c2ccccn2)CC1 do in these assays?
FAS-TE inh: 36; ADAM10 inh: 16; ADAM17 inh: 11*; SENP1 FRET inh: 0; ADAM10 ctr: 14; ADAM17 confirm: 9.3*

Results for Cc1ccc(Cn2c(=O)c3c(nc4n3CCCN4Cc3ccccc3)n(C)c2=O)cc1 ?
FAS-TE inh: 18; ADAM10 inh: 6; ADAM17 inh: 10*; SENP1 FRET inh: 0; ADAM10 ctr: 15; ADAM17 confirm: 5

Results for CCOc1cc(/C=N/NC(=O)COc2ccc(Cl)cc2)ccc1OS(=O)(=O)c1ccccc1 ?
FAS-TE inh: 25; ADAM10 inh: 18; ADAM17 inh: 14*; SENP1 FRET inh: 0; ADAM10 ctr: 37*; ADAM17 confirm: 17*

Results for CC(=O)Nc1sc2c(c1-c1nc3ccccc3s1)CCN(C(C)C)CC2 ?
ADAM10 inh: -82; ADAM17 inh: -24

How did CC(C)C[C@H]1COc2cccc(F)c2S(=O)(=O)N1Cc1cn(CCC2OCCO2)nn1 do in these assays?
ADAM10 inh: 0; ADAM17 inh: -3

Results for O=C(CSc1nc2ccccc2s1)Nc1ccc(Cl)c(C(=O)O)c1 ?
FAS-TE inh: -2; ADAM10 inh: 7; ADAM17 inh: -2; SENP1 FRET inh: -1

How did O=C(NCc1cccnc1)C1CC(c2cccc(Br)c2)=NO1 (configuration not stated) do in these assays?
FAS-TE inh: -7; ADAM10 inh: -2; ADAM17 inh: -3; SENP1 FRET inh: 1

What do the screens show for `COc1ccc2ccccc2c1C=Nn1c(-c2n[nH]c3c2CCC3)n[nH]c1=S`?
ADAM10 inh: 11; ADAM17 inh: 10*; ADAM10 ctr: 0; ADAM17 confirm: 3

Results for CCn1nc(C)c(C(=O)Nc2cc(Oc3ccc(Cl)cc3)cc([N+](=O)[O-])c2)c1C ?
FAS-TE inh: 34; ADAM10 inh: 15; ADAM17 inh: 13*; SENP1 FRET inh: -2; ADAM10 ctr: 39*; ADAM17 confirm: 18*

Results for O=C(OC12CCCN(C1)/C(=C/c1cccc(Cl)c1)C2)c1ccco1 (configuration not stated) ?
ADAM10 inh: -8; ADAM17 inh: 1

Results for C=CCN1C(=O)[C@@H](CC(=O)NCc2cccc3ccccc23)[C@]2(C(=O)OCC)CCCCC/C=C/12 ?
ADAM10 inh: 8; ADAM17 inh: 11*; ADAM10 ctr: 8; ADAM17 confirm: 5

Results for Cc1ccc(S(=O)(=O)Nc2ccc3ccccc3c2[N+](=O)[O-])cc1 ?
FAS-TE inh: 3; ADAM10 inh: 8; ADAM17 inh: 7; SENP1 FRET inh: 0

Results for O=C(N/N=C/c1ccco1)/C(=C/c1cccc([N+](=O)[O-])c1)NC(=O)c1ccccc1 ?
FAS-TE inh: 48; ADAM10 inh: -10; ADAM17 inh: 0; SENP1 FRET inh: 1
